Measurements published in PMC3763817 (Chemistry & biology, 2013).
Square brackets hold non-standard residues; d marks the D form. Ends that are not written are not given here. Peptide text beside a SMILES is read from it. * marks the point of attachment. Biotin = O=C1N[C@H]2[C@H](CS[C@H]2CCCCC(=O)*)N1; lc = a hydrocarbon chain of 6 methylene groups; Abu = CC[C@H](N)C(=O)O; Dap = NC[C@H](N)C(=O)O; Acryloyl = C=CC(=O)*

Experiments:
[1] = test system: wt Siah1; test: MALDI-TOF MS of covalent modification, wt Siah1; format: binding; details: protein incubated with peptide in 0.5x PBS (Figures 2e, 3d)
Outline: (§1)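 Siah1 residues 81-282 (wild type or T156C mutant) from pET15b expression, incubated with peptide in 0.5x PBS. Equal volumes of sample and sinapic acid matrix (20 mg/ml in 50% acetonitrile-0.1% TFA) were co-crystallised on target and air-dried 5 min. Controls were buffer-only and protein spectra. Peaks were picked by centroid mass find (S/N threshold 5, peak width 40 m/z, 80% height, Top Hat baseline subtraction).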

[2] = test system: Siah1 T156C; test: MALDI-TOF MS of covalent modification, Siah1 T156C; format: binding; details: protein incubated with peptide in 0.5x PBS (Figure 2d)
Outline: as §1

[3] = test system: T156C Siah1; test: X-ray crystal structure of BI-117C3/T156C Siah1 complex; format: binding; details: crystal structure at 2.8 Å, judged by refined atomic B-factors
Outline: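 Siah1 residues 81–282 with T156C mutation, purified by a published method, mixed with 2-fold excess test peptide at 4 °C for 16–18 h. Doubly peptide-bound dimer isolated by anion exchange. Sitting-drop vapour-diffusion crystals grown over 60–65% MPD, 100 mM N,N-bis(2-hydroxyethyl)glycine pH 9.0. Synchrotron data; molecular replacement using a refined covalent peptide–Siah1 dimer as search model.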

[4] = target: T1, his6-Siah1 (aa 81-282) (Homo sapiens, UniProt Q8IUQ4); test: DELFIA displacement of biotin-PHYL, wild type Siah; format: binding
T1 sequence (Q8IUQ4 81-282): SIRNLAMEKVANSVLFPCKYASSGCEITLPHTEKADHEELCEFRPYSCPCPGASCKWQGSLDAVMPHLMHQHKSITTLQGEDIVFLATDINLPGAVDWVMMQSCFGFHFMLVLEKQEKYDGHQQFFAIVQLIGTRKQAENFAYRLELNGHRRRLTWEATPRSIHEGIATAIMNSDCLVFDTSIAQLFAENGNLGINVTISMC

[5] = target: T2, his6-Siah1 T156C (aa 81-282) (Homo sapiens, UniProt Q8IUQ4, T156C); test: DELFIA displacement of biotin-PHYL, mutant T156C Siah; format: binding
T2 sequence (Q8IUQ4 81-282 T156C): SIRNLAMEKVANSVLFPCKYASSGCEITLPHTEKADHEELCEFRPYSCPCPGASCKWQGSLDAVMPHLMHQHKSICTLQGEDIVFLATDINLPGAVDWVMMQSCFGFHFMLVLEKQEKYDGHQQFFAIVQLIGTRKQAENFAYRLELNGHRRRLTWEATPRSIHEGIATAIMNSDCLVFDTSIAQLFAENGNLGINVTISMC

[6] = test system: substrate-binding domain of Siah; details: ref House et al., 2003, 2006; cited from earlier work
[7] = target: T3, his6-Siah1 (aa 81-282) (UniProt Q8IUQ4 81-282); test: DELFIA displacement assay
T3 sequence (looked up): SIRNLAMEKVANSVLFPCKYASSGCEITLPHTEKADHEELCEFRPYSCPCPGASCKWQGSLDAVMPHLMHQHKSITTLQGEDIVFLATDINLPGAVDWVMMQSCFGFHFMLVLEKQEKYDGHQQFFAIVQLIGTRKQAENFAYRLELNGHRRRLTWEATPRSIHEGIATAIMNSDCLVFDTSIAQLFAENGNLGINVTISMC

[8] = target: T4, his6-Siah1 T156C (aa 81-282) (UniProt Q8IUQ4 81-282, T156C); test: DELFIA displacement assay
T4 sequence (looked up): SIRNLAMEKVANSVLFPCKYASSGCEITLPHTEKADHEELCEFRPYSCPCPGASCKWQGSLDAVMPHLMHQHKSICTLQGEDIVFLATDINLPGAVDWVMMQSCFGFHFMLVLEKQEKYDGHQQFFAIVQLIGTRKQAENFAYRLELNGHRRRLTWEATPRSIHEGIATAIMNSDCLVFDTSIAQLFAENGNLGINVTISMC

[9] = target: the molecule itself; test: crystal structure
[10] = target: T4, his6-Siah1 T156C (aa 81-282); test: DELFIA displacement assay; remark: listed apart in the source

Molecule: C=CC(=O)NCCCC[C@H](NC(=O)[C@@H]1CCCN1C(=O)[C@H](CCCNC(=N)N)NC(=O)[C@@H](NC(=O)[C@H](CCSC)NC(=O)[C@H](C)NC(=O)[C@@H](NC(=O)[C@@H]1CCCN1C(=O)[C@H](CCCNC(=N)N)NC(=O)[C@H](CC(C)C)NC(=O)[C@H](CCCCN)NC(C)=O)C(C)C)C(C)C)C(=O)N[C@H](C(=O)N[C@@H](CCCNC(=N)N)C(N)=O)C(C)C [BI-107F7] (Ac-KLRPVAMVRPK(Acryloyl)VR-NH2)
- Covalent modification of wt Siah1 by MALDI-TOF mass spectrometry [1]: confirmed the formation of the covalent complex

Molecule: C=CC(=O)NC[C@H](NC(=O)[C@@H](NC(=O)[C@@H]1CCCN1C(=O)[C@H](CCCNC(=N)N)NC(=O)[C@H](CC(C)C)NC(=O)[C@H](CCCCN)NC(C)=O)C(C)C)C(=O)N[C@@H](CCSC)C(=O)N[C@H](C(=O)N[C@@H](CCCNC(=N)N)C(=O)N1CCC[C@H]1C(=O)N[C@@H](Cc1c[nH]c2ccccc12)C(=O)N[C@H](C(=O)N[C@@H](CCCNC(=N)N)C(N)=O)C(C)C)C(C)C [BI-117C3] (Ac-KLRPV[Dap](Acryloyl)MVRPWVR-NH2)
- Covalent modification of Siah1 T156C by MALDI-TOF mass spectrometry [2]: expected mass increase
- Covalent modification of wt Siah1 by MALDI-TOF mass spectrometry [1]: unable to covalently modify wt Siah1
- Efficiency of covalent thioether bond formation to Cys156 [3]: ~ 100%

Molecule: Ac-KLRPVAMVRPTVR-NH2 [BI-107D1]
- IC50 [4]: 1000 nM
- IC50 [5]: 1000 nM

Molecule: Ac-QQERTKLRPVAMVRPTVRVQPQL-NH2 [PHYL]
- Affinity for the substrate-binding domain of Siah [6]: low micromolar affinity

Molecule: Ac-RQIKIWFQNRRMKWKKPPPPPPPPPPQQERTKLRPVAMVRPTVRVQPQL-NH2 [PEN-P10-PHYL, reference compound]
- IC50 [4]: 1000 nM

Molecule: Ac-KLRPV[Abu]MVRPTVR-NH2 [BI-107E1 (Ac-KLRPVεMVRPTVR-NH2)]
- IC50 [7]: 2000 nM
- IC50 [8]: 2000 nM

B1: Siah1 81-282 (wild-type) (domain or fragment, UniProt Q8IUQ4 81-282, looked up)
chain: SIRNLAMEKVANSVLFPCKYASSGCEITLPHTEKADHEELCEFRPYSCPCPGASCKWQGSLDAVMPHLMHQHKSITTLQGEDIVFLATDINLPGAVDWVMMQSCFGFHFMLVLEKQEKYDGHQQFFAIVQLIGTRKQAENFAYRLELNGHRRRLTWEATPRSIHEGIATAIMNSDCLVFDTSIAQLFAENGNLGINVTISMC
- binding result [9]: binds

B2: Siah1 81-282 (T156C mutant), for crystallographic studies (domain or fragment, UniProt Q8IUQ4 81-282, looked up)
chain: SIRNLAMEKVANSVLFPCKYASSGCEITLPHTEKADHEELCEFRPYSCPCPGASCKWQGSLDAVMPHLMHQHKSICTLQGEDIVFLATDINLPGAVDWVMMQSCFGFHFMLVLEKQEKYDGHQQFFAIVQLIGTRKQAENFAYRLELNGHRRRLTWEATPRSIHEGIATAIMNSDCLVFDTSIAQLFAENGNLGINVTISMC
- binding result [9]: binds

Molecule: Ac-QQERTKLRPVAMVRPTVRVQPQL-NH2 [PHYL (Ac-QQERTKLRPVAMVRPTVRVQPQL-NH2)]
- IC50 [7]: 500 nM

Molecule: Ac-KLRPVAMVRPTVR-NH2 [BI-107D1 (Ac-KLRPVAMVRPTVR-NH2)]
- IC50 [7]: 1000 nM
- IC50 [8]: 1000 nM

Molecule: Ac-KLRPVAMVRPMVR-NH2 [BI-107E12 (Ac-KLRPVAMVRPMVR-NH2)]
- IC50 [8]: 900 nM

Molecule: Ac-KLRPVAMVRPWVR-NH2 [BI-107F1 (Ac-KLRPVAMVRPWVR-NH2)]
- IC50 [8]: 400 nM

Molecule: {Biotin-lc}-QQERTKLRPVAMVRPTVRVQPQL [biotin-PHYL (biotin-lc-QQERTKLRPVAMVRPTVRVQPQL)]
- binding result [10]: binds

B3: BI-117C3 (Ac-KLRPVδMVRPWVR-NH2) (peptide)
chain: Ac-KLRPV[Dap](Acryloyl)MVRPWVR-NH2
SMILES: C=CC(=O)NC[C@H](NC(=O)[C@@H](NC(=O)[C@@H]1CCCN1C(=O)[C@H](CCCNC(=N)N)NC(=O)[C@H](CC(C)C)NC(=O)[C@H](CCCCN)NC(C)=O)C(C)C)C(=O)N[C@@H](CCSC)C(=O)N[C@H](C(=O)N[C@@H](CCCNC(=N)N)C(=O)N1CCC[C@H]1C(=O)N[C@@H](Cc1c[nH]c2ccccc12)C(=O)N[C@H](C(=O)N[C@@H](CCCNC(=N)N)C(N)=O)C(C)C)C(C)C
- IC50 [7]: > 100000 nM
- IC50 [8]: 6 nM

Molecule: Ac-KLRPVAMVRPK(Acryloyl)VR-NH2 [BI-107F7 (Ac-KLRPVAMVRPαVR-NH2)]
- IC50 [7]: 100 nM
